# Assays:
# Vero = test: Growth inhibition of cytomegalovirus in Vero cells; format: functional, Human betaherpesvirus 5
# [1] = target: T1, Capsid scaffolding protein (Human cytomegalovirus (strain AD169) (HHV-5) (Human herpesvirus 5), UniProt P16753); test: Potency against human cytomegalovirus protease in HCMV pNA assay; parameters: species or system Human herpesvirus 5 strain AD169
# T1 sequence (P16753 whole entry): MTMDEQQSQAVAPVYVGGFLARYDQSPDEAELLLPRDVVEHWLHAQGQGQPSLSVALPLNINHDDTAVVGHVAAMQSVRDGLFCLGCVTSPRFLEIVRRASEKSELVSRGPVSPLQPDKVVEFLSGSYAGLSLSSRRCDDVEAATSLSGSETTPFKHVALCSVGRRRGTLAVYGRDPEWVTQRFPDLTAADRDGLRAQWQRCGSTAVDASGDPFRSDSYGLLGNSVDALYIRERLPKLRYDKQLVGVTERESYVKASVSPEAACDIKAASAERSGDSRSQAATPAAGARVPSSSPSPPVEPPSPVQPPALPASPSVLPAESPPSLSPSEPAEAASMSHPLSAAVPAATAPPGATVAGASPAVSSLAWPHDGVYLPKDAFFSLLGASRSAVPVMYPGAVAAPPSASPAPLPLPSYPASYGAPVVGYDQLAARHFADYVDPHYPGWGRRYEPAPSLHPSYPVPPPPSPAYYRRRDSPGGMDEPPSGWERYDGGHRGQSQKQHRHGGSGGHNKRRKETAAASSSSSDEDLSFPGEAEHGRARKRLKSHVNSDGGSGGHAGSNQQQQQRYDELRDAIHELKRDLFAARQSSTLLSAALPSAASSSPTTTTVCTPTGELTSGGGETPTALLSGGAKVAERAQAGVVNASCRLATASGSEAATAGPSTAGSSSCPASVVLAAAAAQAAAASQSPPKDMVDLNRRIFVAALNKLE
# [2] = target: T1, Capsid scaffolding protein; test: Inhibition of human cytomegalovirus protease in HCMV pNA assay.; parameters: species or system Human herpesvirus 5 strain AD169
# [3] = Compound was tested for its stability in human plasma; format: ADME, organism-based
# Human betaherpesvirus 5 [4] = test: Concentration required to inhibit human cytomegalovirus HCMV-AD169 in ELISA assay
# Human betaherpesvirus 5 [5] = test: Concentration required to inhibit human cytomegalovirus HCMV-AD169 in antiviralplaque reduction assay; format: functional, organism-based
# [6] = C max in dog; format: ADME, organism-based, Canis lupus familiaris; conditions: in vivo
# [7] = Clearance value in dog; format: ADME, organism-based, Canis lupus familiaris; conditions: in vivo
# Summary of the method: (§1)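 Dog pharmacokinetics after intravenous administration, with plasma clearance, volume of distribution and half-life derived from plasma drug levels.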
# [8] = T max in dog; format: ADME, organism-based, Canis lupus familiaris; conditions: in vivo
# Prothrombin [9] = target: T2, Prothrombin (Homo sapiens, UniProt P00734); test: Concentration required to inhibit thrombin
# [10] = Steady state distribution value in dog; format: ADME, organism-based, Canis lupus familiaris; conditions: in vivo, read-out: Vdss; summary of the method: as §1
# [11] = T max in guinea pig; format: ADME, organism-based, Cavia porcellus; conditions: in vivo
# [12] = T 1/2 in guinea pig; format: ADME, organism-based, Cavia porcellus; conditions: in vivo
# Summary of the method: (§2)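 Guinea-pig pharmacokinetics after intravenous dosing, with plasma clearance, volume of distribution and half-life. Drug levels were also measured in brain and vitreous humor.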
# [13] = Clearance value in guinea pig; format: ADME, organism-based, Cavia porcellus; conditions: in vivo; summary of the method: as §2
# [14] = Steady state distribution value in guinea pig; format: ADME, organism-based, Cavia porcellus; conditions: in vivo, read-out: Vdss; summary of the method: as §2
# [15] = Concentration required to inhibit elastase
# Canis familiaris [16] = species: Canis familiaris; test: AUC 0-inf in dog; format: ADME, organism-based, Canis lupus familiaris, Plasma; parameters: time infinity; conditions: in vivo
# [17] = C max in guinea pig; format: ADME, organism-based, Cavia porcellus; conditions: in vivo
# [18] = Bioavailability in dog; format: ADME, organism-based, Canis lupus familiaris; conditions: in vivo
# Summary of the method: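 Oral bioavailability in dog, set against intravenous administration in the same study.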
# Cavia porcellus [19] = species: Cavia porcellus; test: AUC 0-t in guinea pig; format: ADME, organism-based, Plasma; conditions: in vivo
# [20] = T 1/2 in dog; format: ADME, organism-based, Canis lupus familiaris; conditions: in vivo; summary of the method: as §1
# Canis familiaris [21] = species: Canis familiaris; test: AUC 0-t in dog; format: ADME, organism-based, Canis lupus familiaris, Plasma; conditions: in vivo
# Acetylcholinesterase [22] = target: T3, Acetylcholinesterase (Homo sapiens, UniProt P22303); test: Concentration required to inhibit Acetylcholinesterase
# Cavia porcellus [23] = species: Cavia porcellus; test: AUC 0-inf in guinea pig; format: ADME, organism-based, Plasma; parameters: time infinity; conditions: in vivo
# [24] = Concentration of compound required to inhibit elastase
# Prothrombin [25] = target: T2, Prothrombin; test: Concentration of compound required to inhibit thrombin
# Acetylcholinesterase [26] = target: T3, Acetylcholinesterase; test: Concentration of compound required to inhibit Acetylcholinesterase
# Human betaherpesvirus 5 [27] = test: Concentration required to inhibit human cytomegalovirus HCMV-AD169 in ELISA assay; remark: listed apart in the source
# T3 sequence (P22303 whole entry): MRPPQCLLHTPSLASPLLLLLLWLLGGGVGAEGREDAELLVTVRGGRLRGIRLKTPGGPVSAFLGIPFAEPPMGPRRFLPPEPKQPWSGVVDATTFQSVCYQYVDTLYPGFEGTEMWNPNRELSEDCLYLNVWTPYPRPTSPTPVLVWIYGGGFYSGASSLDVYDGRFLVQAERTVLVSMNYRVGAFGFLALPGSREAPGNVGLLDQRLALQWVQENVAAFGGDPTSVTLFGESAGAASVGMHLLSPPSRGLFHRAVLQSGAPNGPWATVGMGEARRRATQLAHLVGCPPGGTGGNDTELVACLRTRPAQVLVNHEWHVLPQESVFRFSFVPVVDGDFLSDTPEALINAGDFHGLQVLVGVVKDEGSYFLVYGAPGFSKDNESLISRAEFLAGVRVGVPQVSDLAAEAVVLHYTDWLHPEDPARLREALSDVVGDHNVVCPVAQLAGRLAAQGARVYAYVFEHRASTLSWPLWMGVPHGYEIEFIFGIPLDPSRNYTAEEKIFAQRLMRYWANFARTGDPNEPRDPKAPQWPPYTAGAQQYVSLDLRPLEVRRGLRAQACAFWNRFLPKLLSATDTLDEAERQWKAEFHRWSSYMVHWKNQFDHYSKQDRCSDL
structure (smiles),measurement,setting,value
CC(C)c1ccc(NC(=O)N2CCC[C@H]2C(=O)N2CC[C@H]3[C@H]2[C@H](C)C(=O)N3C(=O)C2CC2)cc1,CCID50,Vero,274 µM
same,Ki,[1],2 nM
same,IC50,[2],200 nM
same,half-life,[3],0.5 h
same,IC50,Human betaherpesvirus 5 [4],31000 nM
CC(C)c1ccc(NC(=O)N2CCC[C@H]2C(=O)N2CC[C@H]3[C@H]2[C@H](C)C(=O)N3c2nc3ccc([N+](=O)[O-])cc3s2)cc1,CCID50,Vero,128 µM
same,IC50,Human betaherpesvirus 5 [5],8700 nM
same,Ki,[1],25 nM
same,IC50,[2],390 nM
same,half-life,[3],24 h
CC(C)c1ccc(NC(=O)N2CCC[C@H]2C(=O)N2CC[C@H]3[C@H]2[C@H](C)C(=O)N3c2nc3ccc(CO)cc3s2)cc1,CCID50,Vero,125 µM
same,Ki,[1],40 nM
same,IC50,[2],310 nM
same,half-life,[3],> 20 h
same,IC50,Human betaherpesvirus 5 [4],520 nM
CC(C)c1ccc(NC(=O)N2CCC[C@H]2C(=O)N2CC[C@H]3[C@H]2[C@H](C)C(=O)N3c2ccc([N+](=O)[O-])cc2)cc1,CCID50,Vero,69 µM
same,IC50,Human betaherpesvirus 5 [5],> 70000 nM
same,IC50,[2],8700 nM
same,half-life,[3],> 24 h
COc1ccc2nc(N3C(=O)[C@@H](C)[C@@H]4[C@@H]3CCN4C(=O)[C@@H]3CCCN3C(=O)Nc3ccc(C(C)C)cc3)sc2n1,CCID50,Vero,>500 µM
same,IC50,Human betaherpesvirus 5 [5],31000 nM
same,IC50,[2],870 nM
same,half-life,[3],9 h
CC(C)c1ccc(NC(=O)N2CCC[C@H]2C(=O)N2CC[C@H]3[C@H]2[C@H](C)C(=O)N3c2nc3cccnc3s2)cc1,CCID50,Vero,<31 µM
same,Ki,[1],21 nM
same,IC50,[2],290 nM
same,half-life,[3],8 h
same,IC50,Human betaherpesvirus 5 [4],3600 nM
CC(C)c1ccc(NC(=O)N2CCC[C@H]2C(=O)N2CC[C@H]3[C@H]2[C@H](C)C(=O)N3c2nccs2)cc1,CCID50,Vero,280 µM
same,IC50,Human betaherpesvirus 5 [5],> 30000 nM
same,Ki,[1],446 nM
same,IC50,[2],1500 nM
same,half-life,[3],> 24 h
CC(C)c1ccc(NC(=O)N2CCC[C@H]2C(=O)N2CC[C@H]3[C@H]2[C@H](C)C(=O)N3C(=O)C2[C@@H](C)[C@H]2C)cc1 (stereo partly drawn),CCID50,Vero,375 µM
same,IC50,Human betaherpesvirus 5 [5],> 30000 nM
same,IC50,[2],1800 nM
same,half-life,[3],1.5 h
CC(C)c1ccc(NC(=O)N2CCC[C@H]2C(=O)N2CC[C@H]3[C@H]2[C@H](C)C(=O)N3c2nc3ccccc3s2)cc1,CCID50,Vero,>500 µM
same,Cmax,[6],5480 ng/mL
same,clearance,[7],8 mL/min/kg
same,Tmax,[8],4.8 min
same,IC50,Prothrombin [9],> 200000 nM
same,Vd,[10],0.8 L/kg
same,Tmax,[11],4.8 min
same,half-life,[12],1 h
same,clearance,[13],60 mL/min/kg
same,Vd,[14],1.6 L/kg
same,IC50,[15],> 10000 nM
same,IC50,Human betaherpesvirus 5 [5],5000 nM
same,Ki,[1],10 nM
same,AUC 0-infinity,Canis familiaris [16],9750 ng/mL/h
same,IC50,[2],180 nM
same,half-life,[3],> 24 h
same,Cmax,[17],32000 ng/mL
same,bioavailability,[18],29%
same,AUC 0-t,Cavia porcellus [19],2210 ng/mL/h
same,half-life,[20],1.5 h
same,AUC 0-t,Canis familiaris [21],9660 ng/mL/h
same,IC50,Acetylcholinesterase [22],> 100000 nM
same,AUC 0-infinity,Cavia porcellus [23],2230 ng/mL/h
CCOC(=O)c1ccc2nc(N3C(=O)[C@@H](C)[C@@H]4[C@@H]3CCN4C(=O)[C@@H]3CCCN3C(=O)Nc3ccc(C(C)C)cc3)sc2c1,CCID50,Vero,>500 µM
same,Ki,[1],7.4 nM
same,IC50,[2],350 nM
same,half-life,[3],9 h
same,IC50,Human betaherpesvirus 5 [4],5100 nM
CC(C)c1ccc(NC(=O)N2CCC[C@H]2C(=O)N2CC[C@H]3[C@H]2[C@H](C)C(=O)N3c2nc3ccc(OC(F)(F)F)cc3s2)cc1,CCID50,Vero,>500 µM
same,Ki,[1],20 nM
same,IC50,[2],460 nM
same,half-life,[3],11 h
same,IC50,Human betaherpesvirus 5 [4],5300 nM
CC(C)c1ccc(NC(=O)N2CCC[C@H]2C(=O)N2CC[C@H]3[C@H]2[C@H](C)C(=O)N3C(=O)[C@@H]2[C@H](C)[C@@H]2C)cc1,CCID50,Vero,219 µM
same,IC50,[24],> 10000 nM
same,IC50,Prothrombin [25],> 200000 nM
same,Ki,[1],16 nM
same,IC50,Acetylcholinesterase [26],> 100000 nM
same,IC50,[2],300 nM
same,half-life,[3],6 h
same,IC50,Human betaherpesvirus 5 [27],10000 nM

# Source: ChEMBL document CHEMBL1136799, “Design and synthesis of pyrrolidine-5,5'-trans-lactams (5-oxo-hexahydropyrrolo[3,2-b]pyrroles) as novel mechanism-based inhibitors of human cytomegalovirus protease. 4. Antiviral activity and plasma stability” (J Med Chem, 2003)
